The list is not random: actives were taken first. Their share in the collection is about 0.75%.
EBNA-1 inh: EBNA-1 DNA-binding inhibitors, primary screen, biochemical, fluorescence polarization; inhibition, % at 14.8 µM; 0.34% of 300,000 active; in the data active means inhibition above about 28%
ARFGAP1 inhibitor: inhibitors of rat ARFGAP1 GAP activity, primary screen, biochemical, fluorescence polarization, GDP tracer; ADP-ribosylation factor GTPase-activating protein 1 (Rattus norvegicus), Q62848; Arfgap1-stimulated ARF1 GTP hydrolysis, GDP FP detection; inhibition, % at 16.5 µM; 0.26% of 360,000 active; AID 651572, 2012;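 active means inhibition above a per-plate limit, mean inhibition of low control wells plus 3 SD, cut at about 25% in these data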;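 further: 0% = DMSO wells with enzyme and 100% = wells lacking Arfgap1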
Target sequence (Q62848 1-136 limits assumed): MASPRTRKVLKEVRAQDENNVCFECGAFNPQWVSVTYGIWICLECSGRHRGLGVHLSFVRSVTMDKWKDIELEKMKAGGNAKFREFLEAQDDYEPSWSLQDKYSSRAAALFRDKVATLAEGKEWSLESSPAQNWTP
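Material: rat Arfgap1 GAP domain (His6, aa 1-136), purified enzyme. Also added: human ARF1(Δ1-17)-GTP substrate. Compound dosing: 16.5 µM single point, 1.26% DMSO. Timing: enzyme reaction 120 min at 25 °C after 20 min preincubation. Signal: GDP detection by fluorescence polarization. Read-out basis: percent inhibition of GAP-stimulated GDP formation, scaled between DMSO and no-Arfgap1 medians.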
ZTA counter: blocks Epstein-Barr virus ZTA, an EBNA-1 counter-screen. ZTA-DNA binding, fluorescence polarization. inhibition, % at 11 µM. 0.15% of 320,000 active; in the data active means inhibition above about 33%
Target sequence (P03206 whole entry, looked up): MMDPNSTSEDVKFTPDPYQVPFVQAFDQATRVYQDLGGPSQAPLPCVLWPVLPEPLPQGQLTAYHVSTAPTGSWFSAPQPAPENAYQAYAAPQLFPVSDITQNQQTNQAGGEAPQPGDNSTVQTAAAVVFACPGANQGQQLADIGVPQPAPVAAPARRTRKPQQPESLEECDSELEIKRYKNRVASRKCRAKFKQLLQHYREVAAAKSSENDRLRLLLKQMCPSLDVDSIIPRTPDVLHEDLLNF
ASAP1 GAP inh: inhibitors of human ASAP1 ArfGAP activity, primary screen, biochemical, fluorescence polarization. Arf-GAP with SH3 domain, ANK repeat and PH domain-containing protein 1 (Homo sapiens), …. ASAP1-stimulated ARF1 GTP hydrolysis, GDP FP detection. inhibition, % at 16.5 µM. 0.19% of 360,000 active. AID 624377, 2012; in the data active means inhibition above about 25%;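 further: 0% = vehicle with enzyme and substrate and 100% = no enzyme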
EBNA-1 inh conf: EBNA-1 DNA-binding inhibitors, retest, confirmation, biochemical, fluorescence polarization, triplicate; shares compounds with EBNA-1 inh; Recombinant EBNA-1 DBD, Cy5-DNA fluorescence polarization; inhibition, % at 14.8 µM; 35% of 830 active; AID 2292, 2010;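 active means mean inhibition across replicates above a set limit taken from the earlier primary screen, cut at about 28% in these data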;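 further: plate controls were EBNA-1 protein with DMSO for no effect and wells lacking EBNA-1 for full effect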
ZTA DNA inh trip: EBV Zta DNA binding inhibitors, counter-screen for EBNA-1 inhibitor project, biochemical, fluorescence polarization, triplicate; shares compounds with EBNA-1 inh; Zta-ZRE DNA binding, Cy5 fluorescence polarization; inhibition, % at 11.1 µM; 830 tested, under 10 active; AID 2328, 2010;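 active means mean inhibition over triplicates above a set limit taken from the primary EBNA-1 screen, cut at about 37% in these data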;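 further: purified full length Zta protein with Cy5 labeled ZRE DNA probe; 0% = Zta with DMSO and 100% = wells lacking Zta protein; inhibitors lower polarization by freeing the labeled DNA probe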
* hit, by the source's call; · = not tested or not shown.

SMILES | EBNA-1 inh | ARFGAP1 inhibitor | ZTA counter | ASAP1 GAP inh | EBNA-1 inh conf | ZTA DNA inh trip
Nc1nnnn1/N=C/c1ccccc1OCc1ccccc1 | 29* | 2 | 9 | -8 | 14 | -8
O=C(CSc1cn(Cc2ccccc2)c2ccccc12)Nc1nccs1 | 36* | 3 | 2 | -1 | 8 | 6
COc1ccc(/C=C/C(=O)NC(=S)Nc2ccc(S(N)(=O)=O)cc2)cc1 | 33* | 3 | 31 | 15 | 39* | 37*
Cc1cccc(NC(=O)NNC(=O)c2ccc3ccccc3c2)c1 | · | -10 | · | 1 | · | ·
CC(=NNc1cc(C)c2ccccc2n1)c1ccccn1 | · | 9 | · | 4 | · | ·
Cc1ccc(-c2csc(NC(=O)COC(=O)c3cccc(S(=O)(=O)N4CCOCC4)c3)n2)cc1 | 98* | 3 | -6 | -7 | -3 | 0
Cc1ccc(C(=O)NCC(=O)OCC(=O)c2ccc3c(c2)OCCO3)cc1C | -4 | -3 | -13 | 6 | · | ·
O=c1cc(-c2ccc(O)cc2)oc2c(-c3c(O)cc(O)c4c(=O)cc(-c5ccc(O)cc5)oc34)c(O)cc(O)c12 | · | 7 | · | 21 | · | ·
Cc1ccccc1NC(=O)CN1CCN(Cc2ccccc2)CC1 | -7 | 12 | -1 | -6 | · | ·
CCOC(=O)c1ccc(NC(=O)c2cccc(S(=O)(=O)N3c4ccccc4CC3C)c2)s1 (configuration not stated) | 40* | 22 | -13 | 15 | 10 | -1
Cn1c(N)c(C(=O)COC(=O)CCCc2nc3ccccc3s2)c(=O)n(C)c1=O | -6 | 6 | -8 | 12 | · | ·
O=C(Nc1ccc(Br)cc1)C1CCN(C(=O)c2ccco2)CC1 | 2 | -1 | 3 | 8 | · | ·
O=C(C(=O)N1CCC(CNS(=O)(=O)c2cc(C(F)(F)F)cc(C(F)(F)F)c2)CC1)c1cccs1 | · | 6 | · | -19 | · | ·
Cc1ccccc1C(=O)Nc1nc2c(C)csc2c(=O)s1 | 55* | 4 | 4 | 14 | 5 | 2
COCCN(Cc1cc2cc(C)cc(C)c2nc1Cl)C(=O)Nc1ccccc1 | 56* | -1 | -12 | 12 | -9 | 3
COC(=O)[C@]12C[C@H](CC(=O)NCCC(C)C)C(=O)N(CCC3=CCCCC3)C1=C[C@H](C(C)(C)C)O[C@@H]2C | · | -11 | · | -5 | · | ·
CCC(C)(C)NC(=O)C(c1ccc(OC)cc1)N(C(=O)CCC(=O)Nc1cc(C)on1)c1ccc(OC)c(OC)c1 (configuration not stated) | -3 | -5 | 10 | -9 | · | ·
Cc1ccc(-n2nc3c(c2NC(=O)c2ccc4c(c2)OCO4)CSC3)cc1 | 47* | 2 | 5 | -3 | 25 | 8
COc1ccc(-c2sc3ccc(OC)cc3c2-c2ccc(O)cc2)cc1 | · | 17 | · | 17 | · | ·
Cn1c2ccccc2c2cnn(CC(=O)Nc3ccccc3Br)c(=O)c21 | 32* | 1 | 7 | 11 | 11 | -2
COc1ccc(N2CCN(S(=O)(=O)c3cc4c(cc3C)NC(=O)CO4)CC2)cc1 | 33* | 2 | 15 | 0 | 18 | 1
Cc1ccc(NC(=O)CCC2CC(C)(C)OC2=O)cc1 (configuration not stated) | -11 | -8 | -8 | -15 | · | ·
Cc1cc(Br)cn2c(Cc3ccccc3C(F)(F)F)c(-c3ccc(F)cc3)nc12 | · | 1 | · | 5 | · | ·
COC(=O)C1=C(C)N(Cc2cccc(C(F)(F)F)c2)C(=NCc2ccc3c(c2)OCO3)NC1CCc1ccccc1 (configuration not stated) | · | 0 | · | 7 | · | ·
O=C(NCC1CCCO1)c1cccc(C(=O)NCC2CCCO2)c1 (configuration not stated) | 6 | -1 | -21 | -2 | · | ·
SMILES | EBNA-1 inh | ARFGAP1 inhibitor | ZTA counter | ASAP1 GAP inh | EBNA-1 inh conf | ZTA DNA inh trip
COC(=O)C1=C(C)N(Cc2ccc(C(F)(F)F)cc2)C(=NCc2ccccc2)NC1c1cccc(F)c1 (configuration not stated) | · | 2 | · | -8 | · | ·
Nc1ccc2ccc(N)cc2c1 | · | 10 | · | 7 | · | ·
S=c1nc[nH]c2c1[nH]c1ccc(Cl)cc12 | 43* | 6 | 12 | 0 | 22 | 0
Nc1c(C(=O)NCc2ccc3c(c2)OCO3)nnn1Cc1cccc(F)c1 | 76* | -17 | -3 | 6 | 29* | 8
O=C(NCCc1ccc(Cl)cc1)C1CCC(CNc2nc(=S)[nH]c3ccccc23)CC1 (configuration not stated) | 30* | 13 | 5 | -4 | 32* | 0
O=C(c1cccc(-c2ccc(O)cc2)c1)N1CCN(c2ccc(F)cc2)CC1 | 40* | -11 | -6 | -8 | 20 | -3
CCOC(=O)c1ccc(-c2c(-c3ccccc3OC)oc3ccccc23)cc1F | · | -1 | -1 | 1 | · | ·
Cc1ncoc1C(=O)N1CCCC(C(=O)c2cccc3ccccc23)C1 (configuration not stated) | -4 | 3 | -17 | 14 | · | ·
Cc1cccc(OCc2nnc(SCC(=O)Nc3cc(C)on3)n2C)c1 | 31* | 10 | -4 | 4 | 8 | 14
Cc1ccccc1Nc1nc(N)nc(CSc2nc3ccccc3c(=O)n2CCCO)n1 | 42* | -7 | 9 | -2 | -2 | 6
O=C(NC(c1ccc(F)cc1)c1ccc2ccccc2n1)C1CCN(Cc2ccc3ccccc3n2)CC1 (configuration not stated) | · | 0 | · | 9 | · | ·
COc1cc([N+](=O)[O-])cc(/C=N/NC(=O)C(C)Nc2cccc3ccccc23)c1O (configuration not stated) | 4 | -3 | 1 | -7 | · | ·
NS(=O)(=O)c1ccc(NC(=O)c2ccc(S(=O)(=O)N3CCc4ccccc43)cc2)cc1 | 94* | 9 | -16 | 6 | 0 | 15
COCCNc1oc(/C=C/c2ccccc2)nc1C#N | 4 | -11 | -10 | 11 | · | ·
COC(=O)[C@]12C[C@H](CC(=O)N3CCCCC3)C(=O)N(Cc3ccccc3)C1=C[C@H](C1CCCC1)O[C@@H]2C | · | -7 | · | -6 | · | ·
N#C/C(=C\c1cn(Cc2ccccc2)c2ccccc12)C(=O)NCc1ccco1 | 25 | 4 | -3 | -2 | · | ·
CC[n+]1ccc(/C=C/c2c[nH]c3ccccc23)cc1 | 42* | -2 | 10 | 0 | 5 | -1
COc1ccccc1CCn1cnc(-c2cccc(F)c2)c1CC(C)C | · | -9 | · | -2 | · | ·
CCOC(=O)C1CSCCS(=O)(=O)N1Cc1cccc(Cl)c1 (configuration not stated) | · | -3 | · | 4 | · | ·
O=C(Nc1ccc(OC(F)F)c(Cl)c1)Nc1ccc2c(c1)OCO2 | 8 | -2 | 10 | -3 | · | ·

Source: PubChem
